Screens as filed in PubChem.
MrgX1 agonist: agonists of human MrgX1 receptor; MrgX1-HEK293 cells, Fluo-4 calcium fluorescence, agonist mode; stronger effect = higher value; B-score at 10 µM; actives 0.44% (n = 310,000);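 active = calcium response B-score plate-corrected fluorescence ratio at least 3 library SD, with starting fluorescence B-score inside 5 SD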
Target sequence (Q96LB2 whole entry, looked up): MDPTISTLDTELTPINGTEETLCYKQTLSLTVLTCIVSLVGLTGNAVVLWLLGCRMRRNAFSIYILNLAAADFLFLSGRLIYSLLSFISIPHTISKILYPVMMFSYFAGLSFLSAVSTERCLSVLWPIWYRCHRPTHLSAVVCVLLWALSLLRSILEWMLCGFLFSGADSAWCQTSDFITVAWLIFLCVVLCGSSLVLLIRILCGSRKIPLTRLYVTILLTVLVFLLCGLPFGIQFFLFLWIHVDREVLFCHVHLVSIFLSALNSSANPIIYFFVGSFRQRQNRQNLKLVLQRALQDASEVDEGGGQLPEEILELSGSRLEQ
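System: HEK293 cells stably expressing human MrgX1 receptor; Dosing: test compound in the initial addition of three; Schedule: overnight plating, then 30 min 37 °C plus 30 min room-temperature dye loading; Detection: kinetic calcium dye fluorescence, Fluo-4 NW; Controls: per-plate positive and negative controls for Z′ factor.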
RGS4 act: RGS4 potentiation or activation. HEK293 M3R/inducible RGS4, carbachol calcium flux Fluo4; stronger effect = lower value. B-score at 10 µM. actives 0.92% (n = 310,000);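 active = B-score of the integrated calcium signal more than 4 SD below the library mean, with starting fluorescence not abnormally high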;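 also: negative B-score means reduced calcium response which marks RGS4 activation or potentiation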
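Material: M3R-expressing HEK293 line, RGS4 induced by doxycycline | Schedule: Overnight RGS4 induction, 30 min dye load 37 °C, 20 min compound RT | Measured by: Fluo4 fluorescence kinetic imaging of calcium | Read-out: Integrated calcium ratio converted to B score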
MrgX1 PAM: human MrgX1 positive allosteric modulation, primary screen. B-score at 10 µM. MrgX1-HEK293, Fluo-4 calcium flux, FDSS; stronger effect = higher value. AID 588675. Q96LB2. actives 0.63% (n = 310,000);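 active = plate-corrected calcium response at least 3 library SD above typical, normal starting fluorescence, not activating the receptor alone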;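 also: compound read alongside a low EC10 to EC30 dose of BAM8-22 agonist; peak minus trough fluorescence over baseline measured at the second addition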
MrgX1 antag: human MrgX1 receptor antagonism, primary screen; B-score at 10 µM; MRGX1-HEK293 calcium flux, Fluo-4, BAM8-22 antagonism; stronger effect = lower value; actives 1.3% (n = 310,000);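 active = calcium-response B-score plate-corrected more than 3 library SD below zero, starting fluorescence within 5 deviations, no agonist response on first addition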;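 also: peak minus trough fluorescence over baseline after final BAM8-22 challenge near maximal dose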
RGS4 block: inhibitors of human RGS4. HEK293 M3R/RGS4 inducible, Fluo-4 calcium flux; stronger effect = higher value; triggered by carbachol at its EC20. actives 0.45% (n = 310,000). P49798. AID 463165. B-score at 10 µM;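 active = B-score, a plate-corrected calcium signal, over three deviations above library mean, with baseline fluorescence within five deviations of library mean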;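 also: RGS4 expression induced by doxycycline in cells with stable M3 receptor; B-score is computed from the integrated fluorescence ratio over baseline after carbachol; higher B-score means a larger calcium signal and so more RGS4 inhibition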
Target sequence (P49798 whole entry, looked up): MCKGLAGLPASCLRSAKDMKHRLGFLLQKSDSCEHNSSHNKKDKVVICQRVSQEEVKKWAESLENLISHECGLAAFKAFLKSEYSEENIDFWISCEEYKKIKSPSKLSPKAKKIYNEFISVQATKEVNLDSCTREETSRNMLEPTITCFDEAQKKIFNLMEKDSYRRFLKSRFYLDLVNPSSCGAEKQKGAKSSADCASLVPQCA
MrgX1 ant reconf: confirmation of human MrgX1 receptor antagonists; shares compounds with MrgX1 antag; MrgX1-HEK293, BAM8-22 calcium flux, Fluo-4; stronger effect = lower value; remaining BAM8-22 calcium response % of control (stronger effect = lower value), % at 10 µM; actives 19% (n = 2,300);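 active = remaining agonist calcium response no higher than 100% minus 3 SD of agonist-only control wells, with starting fluorescence near control levels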;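 also: agonist BAM8-22 given at a near maximal EC90 to ECmax level; peak minus minimum fluorescence divided by baseline after agonist addition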
HEK293 Ca flux: MrgX1 antagonist counter-screen hit in parental HEK293 cells; shares compounds with MrgX1 antag; Fluo-4 calcium fluorescence, FDSS; fluorescence ratio F(max-min)/F0 at 10 µM; actives 2% (n = 4,000);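 active = duplicate-averaged calcium fluorescence ratio at least three times the standard deviation of buffer wells, a nonspecific response in parental cells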
HEK293 Ca counter: counter-screen for MrgX1 allosteric activators: effect in parental HEK293 cells. shares compounds with MrgX1 antag. parental HEK293 calcium flux, Fluo-4 fluorescence ratio; stronger effect = higher value. fluorescence ratio F(max-min)/F0 at 10 µM. actives 0.4% (n = 4,000). AID 624114;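 active = calcium fluorescence ratio, averaged over duplicates, at least 3 SD of the buffer-well ratio, meaning a nonspecific response in receptor-free cells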;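 also: untransfected parental HEK293 lacking MrgX1 used as counterscreen for MrgX1 allosteric activators; fluorescence change taken during the second addition on a kinetic imager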
HEK293 Ca cntr2: MrgX1 activator counter-screen hit in parental HEK293 cells; AID 624115; shares compounds with MrgX1 antag; fluorescence ratio F(max-min)/F0 at 10 µM; Fluo-4 calcium fluorescence (FDSS); stronger effect = higher value; actives 8.7% (n = 4,000);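 active = calcium fluorescence ratio at least three times the spread of buffer wells, meaning a non-specific response in parental cells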
Active calls of the source: *; i = inactive; nt = no result given. Most compounds without a hit are left out; they make up all but 3.5% or so of the library.

SMILES	MrgX1 agonist	RGS4 act	MrgX1 PAM	MrgX1 antag	RGS4 block	MrgX1 ant reconf	HEK293 Ca flux	HEK293 Ca counter	HEK293 Ca cntr2
O=C(NCCCN1CCOCC1)c1cc2ccccc2cc1O	i	i	i	-4.73*	i	i	i	i	i
CCn1c(SCC(=O)N(C(C)C)C(C)C)nnc1-c1cc2ccccc2cc1O	i	i	i	-6.18*	i	i	i	i	i
O=C(COc1ccccc1)NCc1nnc2c3ccccc3c(-c3ccccc3)nn12	i	i	i	i	i	nt	nt	nt	nt
CN(CCN1CCOCC1)C(=O)CC1C(=O)NCCN1Cc1ccccc1F (configuration not stated)	i	i	i	-8.63*	i	i	i	i	i
O=c1[nH]c(/C=C/c2ccc3c(c2)OCO3)c([N+](=O)[O-])c(=O)[nH]1	i	i	i	i	i	nt	nt	nt	nt
COc1ccc(C(=O)N2CCOC2CNC(=O)C(=O)NCc2ccc(F)cc2)cc1 (configuration not stated)	i	i	i	-5.15*	i	i	i	i	i
Cc1nc2ccc(Cl)cc2c(-c2ccccc2Cl)c1CC(=O)O	i	i	i	i	i	nt	nt	nt	nt
Cc1ccccc1-n1c(=O)cc(N2CCCCCC2)[nH]c1=O	i	i	i	-6.01*	i	i	i	i	i
COc1cccc(CNC(=O)C2Cc3ccccc3CN2C(C)=O)c1 (configuration not stated)	i	i	i	i	i	nt	nt	nt	nt
Cc1c(NC(=O)c2cc(-c3cccs3)nc3ccccc23)c(=O)n(-c2ccccc2)n1C	i	i	i	i	i	nt	nt	nt	nt
CC(=O)Nc1ccc(/C=C/C(=O)c2ccc3c(c2)OCCO3)cc1	i	i	i	i	i	nt	nt	nt	nt
COc1ccc(-c2nc(N3CCC(C)CC3)[nH]c(=O)c2C#N)cc1	i	i	i	-5.63*	i	i	i	i	i
O=C(C1=C[C@H](C2CC2)C[C@H](OCc2ccc(CO)cc2)O1)N1CCOCC1	i	i	i	i	i	nt	nt	nt	nt
O=C(O)c1nn2c(C(F)(F)F)cc(-c3cccs3)nc2c1Cl	i	i	i	i	i	nt	nt	nt	nt
CC(=O)Nc1sc(N/N=C/c2ccc(C)cc2)nc1-c1ccc(C)cc1	i	i	i	i	i	nt	nt	nt	nt
COc1ccc(-n2c(COc3ccc(Cl)cc3)nnc2SCc2ccc(C#N)cc2)cc1	i	i	i	i	i	nt	nt	nt	nt
COc1ccc(CCN(C)C(=O)C2CCN(Cc3ccc(C)cc3)CC2)cc1OC	i	i	i	i	i	nt	nt	nt	nt
C[C@H](Nc1ncnc2sc3c(c12)CCC3)C(=O)O	i	i	i	i	i	nt	nt	nt	nt
O=C(Cc1cccs1)NCc1ccc2c(c1)OCO2	i	i	i	-8*	i	i	i	i	i
NC(=O)c1cc(S(=O)(=O)NCc2cccs2)cs1	i	i	i	i	i	nt	nt	nt	nt
COc1ccc(CCNC(=O)CN2C(=O)C3(OCCCO3)c3ccccc32)cc1OC	i	i	i	-5.39*	i	83.9%*	i	i	i
COc1ccc(NC(=O)OCCN2CCN(Cc3ccccc3)CCC2=O)cc1	i	i	i	i	i	nt	nt	nt	nt
COc1ccc2c(N)c(C(=O)NN)[nH]c2c1	i	i	i	i	i	nt	nt	nt	nt
N#Cc1c(N)nc(SCC(=O)NC2CCCCC2)c(C#N)c1-c1ccc(Cl)cc1	i	i	i	i	i	nt	nt	nt	nt
Brc1ccc(CNc2cc3c(cc2Br)OCCO3)cc1	i	i	i	-4.54*	i	i	i	i	i
SMILES	MrgX1 agonist	RGS4 act	MrgX1 PAM	MrgX1 antag	RGS4 block	MrgX1 ant reconf	HEK293 Ca flux	HEK293 Ca counter	HEK293 Ca cntr2
COc1cccc(NC(=O)CN(C)C(=O)c2cccnc2Sc2ccc(C)c(C)c2)c1	i	i	i	-7.21*	i	i	i	i	i
CCOc1ccc(NC(=O)CN2CCN(S(=O)(=O)c3ccc(Cl)cc3)CC2)cc1	i	i	i	-4.52*	i	i	i	i	i
Cc1cc(C(=O)OCC(=O)N2CCN(c3ccccc3)CC2)c2ccccc2n1	i	i	i	-5.55*	i	i	i	i	i
COc1cc(/C=C2\C(=O)NN(c3ccccc3)C2=O)cc([N+](=O)[O-])c1O	i	i	i	i	i	nt	nt	nt	nt
COc1ccc(C)cc1S(=O)(=O)N1CCC(C(=O)NCCc2ccccc2)CC1	i	i	i	i	i	nt	nt	nt	nt
Cc1ccc(OCC(=O)N2N=C(c3ccncc3)CC2(O)C(F)(F)F)cc1C (configuration not stated)	i	i	i	i	i	nt	nt	nt	nt
Cc1cc(-c2ccccc2)[nH]c(=O)c1S(=O)(=O)c1ccccc1	i	i	i	i	i	nt	nt	nt	nt
O=C(Nc1ccc2c(c1)OCCO2)c1ccccc1F	i	i	i	i	i	nt	nt	nt	nt
O=C(Nc1ccc(S(=O)(=O)N2CCc3ccccc32)cc1)c1ccco1	i	i	i	-4.78*	i	i	i	i	i
COC(=O)c1cc(=O)n(CCc2ccccc2)c(=Nc2ccc(F)cc2)s1	i	i	i	i	i	nt	nt	nt	nt
CS(=O)(=O)N1CCc2cc(C(=O)N3CCCC3)ccc21	i	i	i	i	i	nt	nt	nt	nt
COc1ccc(OC)c(NC(=O)CN(Cc2ccccc2)S(C)(=O)=O)c1	i	i	i	-9.14*	i	i	i	i	i
COc1ccc(C(=O)c2cn[nH]c2-c2cc(C)ccc2O)cc1	i	i	i	-4.51*	i	i	i	i	i
Cc1ccc(OCC(=O)N/N=C2/SCC(=O)N2Cc2ccccc2)cc1	i	i	i	-21.3*	i	i	i	i	i
CCN=C1SC(C(=O)Nc2cc(Cl)cc(Cl)c2)CC(=O)N1CC (configuration not stated)	i	i	i	-5.27*	i	i	i	i	i
